Where a name gives a salt, the structure may show the parent alone. The source made the active and inactive calls. The rule behind the calls is not given here. *1 amine or outer side, *2 acyl side, *3 side chain or, on linkers, in order; H or OH if unused. Where a SMILES comes first, the peptide text is derived from it. The star is where a group is joined. AMC = Cc1cc(=O)oc2cc(N*)ccc12; Suc = O=C(CCC(=O)[*:2])[*:1]; Tfa = O=C(C(F)(F)F)*
Tests used:
[1] = molecular target: T1, NAD-dependent protein deacetylase sirtuin-3, mitochondrial (Homo sapiens) (UniProt Q9NTG7); assay: Activity of human SIRT3 assessed as decrotonylation of compound at 50 uM after 1 hr by trypsin developer-based fluorescence assay
T1 sequence (whole entry): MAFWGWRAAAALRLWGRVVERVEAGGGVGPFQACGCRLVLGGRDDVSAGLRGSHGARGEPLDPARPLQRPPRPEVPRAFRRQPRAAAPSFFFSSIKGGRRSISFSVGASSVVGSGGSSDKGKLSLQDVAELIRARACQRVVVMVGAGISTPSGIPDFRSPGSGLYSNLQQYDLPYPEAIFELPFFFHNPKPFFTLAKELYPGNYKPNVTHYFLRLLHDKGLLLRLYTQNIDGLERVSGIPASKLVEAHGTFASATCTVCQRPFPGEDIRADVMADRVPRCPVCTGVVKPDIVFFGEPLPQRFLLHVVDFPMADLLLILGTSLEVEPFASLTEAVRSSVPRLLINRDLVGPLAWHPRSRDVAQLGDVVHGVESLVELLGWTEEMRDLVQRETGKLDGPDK
Outline: (§1)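 Recombinant sirtuin at 1 μg per 50 μL reaction, with SIRT1-GST fusion as the SIRT1 source. Fluorogenic substrate and NAD incubated in Tris-Cl buffer pH 8.0 with BSA (1 mg/mL) for 1 h at 37 °C. Developer with nicotinamide (2 mM) and trypsin (0.4 mg/mL) added, 15–30 min at room temperature. Fluorescence read at ex 360/em 460 nm and normalized to no-enzyme wells. At least two experiments in duplicate.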

[2] = molecular target: NAD-dependent protein deacylase sirtuin-6 (Homo sapiens) (UniProt Q8N6T7); assay: Activity of human SIRT6 assessed as decrotonylation of compound at 50 uM after 1 hr by trypsin developer-based fluorescence assay; outline: as §1
NAD-dependent protein deacylase sirtuin-6 (Homo sapiens), sequence (Q8N6T7 whole entry): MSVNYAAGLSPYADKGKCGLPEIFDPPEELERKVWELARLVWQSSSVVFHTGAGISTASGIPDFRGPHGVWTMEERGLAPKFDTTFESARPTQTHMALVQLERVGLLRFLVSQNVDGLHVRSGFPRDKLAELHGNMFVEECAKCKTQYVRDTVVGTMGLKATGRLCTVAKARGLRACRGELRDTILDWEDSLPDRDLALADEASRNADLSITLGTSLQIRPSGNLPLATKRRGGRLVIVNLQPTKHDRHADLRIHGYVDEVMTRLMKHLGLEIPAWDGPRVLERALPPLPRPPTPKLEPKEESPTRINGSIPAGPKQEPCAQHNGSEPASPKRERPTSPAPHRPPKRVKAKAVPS

[3] = molecular target: NAD-dependent protein deacylase sirtuin-5, mitochondrial (Homo sapiens) (UniProt Q9NXA8); assay: Activity of human SIRT5 assessed as decrotonylation of compound at 50 uM after 1 hr by trypsin developer-based fluorescence assay; outline: as §1
NAD-dependent protein deacylase sirtuin-5, mitochondrial (Homo sapiens), sequence (Q9NXA8 37-310 limits assumed): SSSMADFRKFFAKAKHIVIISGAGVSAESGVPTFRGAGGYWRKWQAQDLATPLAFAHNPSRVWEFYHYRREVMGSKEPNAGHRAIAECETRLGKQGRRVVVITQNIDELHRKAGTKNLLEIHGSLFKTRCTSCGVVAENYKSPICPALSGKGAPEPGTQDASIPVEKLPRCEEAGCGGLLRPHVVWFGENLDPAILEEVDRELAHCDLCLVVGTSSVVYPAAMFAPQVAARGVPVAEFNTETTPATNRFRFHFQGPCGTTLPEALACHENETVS

[4] = molecular target: T2, NAD-dependent protein deacetylase sirtuin-1 (Homo sapiens) (UniProt Q96EB6); assay: Activity of human SIRT1 assessed as decrotonylation of compound at 50 uM after 1 hr by trypsin developer-based fluorescence assay; outline: as §1
T2 sequence (whole entry): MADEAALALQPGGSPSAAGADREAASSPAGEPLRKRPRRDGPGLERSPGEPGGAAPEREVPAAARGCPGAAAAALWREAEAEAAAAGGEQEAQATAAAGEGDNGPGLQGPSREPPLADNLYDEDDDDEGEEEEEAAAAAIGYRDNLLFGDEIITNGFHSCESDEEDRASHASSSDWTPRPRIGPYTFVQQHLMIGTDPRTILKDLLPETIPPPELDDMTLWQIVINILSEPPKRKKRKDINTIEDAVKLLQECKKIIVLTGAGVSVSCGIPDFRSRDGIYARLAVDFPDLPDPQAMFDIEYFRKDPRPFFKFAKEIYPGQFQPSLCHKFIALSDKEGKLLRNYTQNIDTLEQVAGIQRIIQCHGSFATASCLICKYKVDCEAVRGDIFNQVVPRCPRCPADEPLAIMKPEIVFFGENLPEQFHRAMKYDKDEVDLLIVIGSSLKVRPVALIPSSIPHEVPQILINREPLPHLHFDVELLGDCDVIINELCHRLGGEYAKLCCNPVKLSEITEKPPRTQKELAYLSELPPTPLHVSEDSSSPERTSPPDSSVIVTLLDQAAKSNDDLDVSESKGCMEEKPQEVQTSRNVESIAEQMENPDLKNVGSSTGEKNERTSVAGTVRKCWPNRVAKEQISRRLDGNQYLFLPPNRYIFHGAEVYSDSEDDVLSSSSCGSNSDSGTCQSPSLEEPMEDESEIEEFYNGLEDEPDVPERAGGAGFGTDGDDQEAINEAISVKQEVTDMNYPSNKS

[5] = molecular target: T3, NAD-dependent protein deacetylase sirtuin-2 (Homo sapiens) (UniProt Q8IXJ6); assay: Activity of human SIRT2 assessed as decrotonylation of compound at 50 uM after 1 hr by trypsin developer-based fluorescence assay; outline: as §1
T3 sequence (whole entry): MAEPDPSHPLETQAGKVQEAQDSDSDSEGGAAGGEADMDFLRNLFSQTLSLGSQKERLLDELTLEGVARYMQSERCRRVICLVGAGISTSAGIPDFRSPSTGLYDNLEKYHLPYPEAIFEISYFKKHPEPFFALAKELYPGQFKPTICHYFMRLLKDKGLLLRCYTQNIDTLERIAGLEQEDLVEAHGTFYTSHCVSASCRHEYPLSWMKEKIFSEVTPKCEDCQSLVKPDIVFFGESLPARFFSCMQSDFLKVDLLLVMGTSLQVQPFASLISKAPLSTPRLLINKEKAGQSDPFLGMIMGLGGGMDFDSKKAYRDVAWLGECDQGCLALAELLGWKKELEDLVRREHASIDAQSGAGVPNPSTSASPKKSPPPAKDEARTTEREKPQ

[6] = molecular target: NAD-dependent protein deacylase sirtuin-5, mitochondrial (Homo sapiens) (UniProt Q9NXA8); assay: Activity of human SIRT5 assessed as deacylation of compound at 50 uM after 1 hr by trypsin developer-based fluorescence assay; outline: as §1
[7] = molecular target: NAD-dependent protein deacylase sirtuin-6 (Homo sapiens) (UniProt Q8N6T7); assay: Activity of human SIRT6 assessed as deacylation of compound at 50 uM after 1 hr by trypsin developer-based fluorescence assay; outline: as §1
[8] = molecular target: T4, NAD-dependent protein lipoamidase sirtuin-4, mitochondrial (Homo sapiens) (UniProt Q9Y6E7); assay: Activity of recombinant human SIRT4 assessed as deacylation of compound at 50 uM after 1 hr by trypsin developer-based fluorescence assay; outline: as §1
T4 sequence (whole entry): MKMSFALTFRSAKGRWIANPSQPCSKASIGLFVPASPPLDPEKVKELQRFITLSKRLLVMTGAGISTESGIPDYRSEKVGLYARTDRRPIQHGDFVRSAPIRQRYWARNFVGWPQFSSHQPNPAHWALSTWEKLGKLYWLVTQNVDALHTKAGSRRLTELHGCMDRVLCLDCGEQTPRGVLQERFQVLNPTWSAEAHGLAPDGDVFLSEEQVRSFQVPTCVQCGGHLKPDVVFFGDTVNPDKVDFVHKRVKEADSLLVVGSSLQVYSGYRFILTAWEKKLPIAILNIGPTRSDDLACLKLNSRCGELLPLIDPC

[9] = molecular target: T2, NAD-dependent protein deacetylase sirtuin-1 (Homo sapiens); assay: Activity of human full length SIRT1 enzyme at 50 uM after 1 hr by trypsin developer-based fluorescence assay
Outline: (§2)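 Acetylated substrates were each treated with commercial full-length His-tagged SIRT1 or truncated SIRT1-GST fusion, with NAD, in Tris-Cl pH 8.0 buffer containing BSA. End point: 1 h at 37 °C, then nicotinamide (2 mM)/trypsin (0.4 mg/mL) developer for 15–30 min at room temperature. Fluorescence read at ex 360/em 460 nm against no-enzyme control wells.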

[10] = molecular target: T2, NAD-dependent protein deacetylase sirtuin-1 (Homo sapiens); assay: Activity of human SIRT1 assessed as deacylation of compound at 50 uM after 1 hr by trypsin developer-based fluorescence assay; outline: as §1
[11] = molecular target: T5, NAD-dependent protein deacetylase sirtuin-7 (Homo sapiens) (UniProt Q9NRC8); assay: Activity of recombinant human SIRT7 assessed as deacylation of compound at 50 uM after 1 hr by trypsin developer-based fluorescence assay; outline: as §1
T5 sequence (whole entry): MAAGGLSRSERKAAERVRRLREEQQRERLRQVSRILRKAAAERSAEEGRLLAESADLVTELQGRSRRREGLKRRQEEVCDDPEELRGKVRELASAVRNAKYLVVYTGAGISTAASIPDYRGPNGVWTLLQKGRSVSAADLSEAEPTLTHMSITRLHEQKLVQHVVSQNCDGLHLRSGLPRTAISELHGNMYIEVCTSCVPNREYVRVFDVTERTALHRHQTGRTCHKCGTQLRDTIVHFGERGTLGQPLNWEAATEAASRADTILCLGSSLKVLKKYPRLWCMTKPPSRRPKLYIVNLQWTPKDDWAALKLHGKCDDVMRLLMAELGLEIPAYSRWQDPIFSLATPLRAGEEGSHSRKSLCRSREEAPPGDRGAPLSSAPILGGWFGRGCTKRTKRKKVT

[12] = molecular target: T3, NAD-dependent protein deacetylase sirtuin-2 (Homo sapiens); assay: Activity of human SIRT2 assessed as deacylation of compound at 50 uM after 1 hr by trypsin developer-based fluorescence assay; outline: as §1
[13] = molecular target: T1, NAD-dependent protein deacetylase sirtuin-3, mitochondrial (Homo sapiens); assay: Activity of human SIRT3 assessed as deacylation of compound at 50 uM after 1 hr by trypsin developer-based fluorescence assay; outline: as §1
[14] = molecular target: T2, NAD-dependent protein deacetylase sirtuin-1 (Homo sapiens); assay: Activity of human truncated SIRT1-GST fusion protein at 50 uM after 1 hr by trypsin developer-based fluorescence assay; outline: as §2
[15] = tested on: CC(=O)N[C@@H](CC(C)C)C(=O)NCC(=O)N[C@@H](CCCCNC(=O)CCC(=O)O)C(=O)Nc1ccc2c(C)cc(=O)oc2c1; assay: (§3) Ratio of Kcat to Km for human SIRT5 assessed as desuccinylation of compound after 1 hr by Michaelis-Menten plot analysis
Outline: (§4)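 Recombinant human SIRT5 with fluorogenic succinyllysine-AMC substrate and NAD in Tris-Cl buffer pH 8.0 containing BSA, with in situ AMC release by Lys-C or trypsin developer. Fluorescence (ex 360/em 460 nm) read every 30 s for at least 30 min at 25 °C to give initial rates over a substrate concentration series. Km and Vmax from Michaelis-Menten fit; kcat from AMC standard curve and supplier enzyme concentration.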

[16] = tested on: CC(=O)N[C@@H](CCCCNC(=O)CCC(=O)O)C(=O)Nc1ccc2c(C)cc(=O)oc2c1; assay: as §3; outline: as §4
[17] = tested on: CC(=O)N[C@@H](CC(C)C)C(=O)NCC(=O)N[C@@H](CCCCNC(=O)CCC(=O)O)C(=O)Nc1ccc2c(C)cc(=O)oc2c1; assay: (§5) Activity of human SIRT5 assessed as desuccinylation of compound after 1 hr by Michaelis-Menten plot analysis; outline: as §4
[18] = tested on: CC(=O)N[C@@H](CCCCNC(=O)CCC(=O)O)C(=O)Nc1ccc2c(C)cc(=O)oc2c1; assay: as §5; outline: as §4

NAD-dependent protein deacylase sirtuin-5, mitochondrial (Homo sapiens), Q9NXA8, sequence (Q9NXA8 whole entry): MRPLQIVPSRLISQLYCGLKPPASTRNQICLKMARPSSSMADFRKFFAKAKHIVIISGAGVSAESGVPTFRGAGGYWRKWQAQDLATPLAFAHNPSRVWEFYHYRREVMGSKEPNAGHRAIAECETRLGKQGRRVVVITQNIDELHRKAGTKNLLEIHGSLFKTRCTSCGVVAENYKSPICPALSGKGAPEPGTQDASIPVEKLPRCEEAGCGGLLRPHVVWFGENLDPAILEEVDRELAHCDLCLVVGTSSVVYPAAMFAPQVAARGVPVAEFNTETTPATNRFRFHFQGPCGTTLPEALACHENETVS

| Activity [6] | Activity [7] | Activity [8] | Activity [9] | Activity [10] | Activity [11] | Activity [12] | Activity [13] | Activity [14] | Compound | further results |
| --- | --- | --- | --- | --- | --- | --- | --- | --- | --- | --- |
|  |  |  |  |  |  |  |  |  | C/C=C/C(=O)NCCCC[C@H](NC(=O)CNC(=O)[C@H](CC(C)C)NC(C)=O)C(=O)Nc1ccc2c(C)cc(=O)oc2c1 | Activity [1]: inactive; Activity [2]: inactive; Activity [3]: inactive; Activity [4]: inactive; Activity [5]: inactive |
| inactive | inactive | inactive | Active | Active | inactive | Active | Active | Active | CC(=O)NCCCC[C@H](NC(=O)[C@H](CCCNC(=N)N)NC(=O)[C@H](C)NC(=O)[C@@H](NC(C)=O)[C@H](C)O)C(=O)Nc1ccc2c(C)cc(=O)oc2c1 |  |
| inactive | inactive | inactive | inactive | Active | inactive | Active | Active | inactive | CC(=O)NCCCC[C@H](NC(C)=O)C(=O)Nc1ccc2c(C)cc(=O)oc2c1 |  |
| inactive | inactive | inactive | inactive | Active | inactive | Active | Active | inactive | CC(=O)NCCCC[C@H](NC(=O)CNC(=O)[C@H](CC(C)C)NC(C)=O)C(=O)Nc1ccc2c(C)cc(=O)oc2c1 (Ac-Leu-Gly-Lys(Ac)-{AMC}) |  |
| Active | inactive | inactive |  |  | inactive |  |  |  | CC(=O)N[C@@H](CC(C)C)C(=O)NCC(=O)N[C@@H](CCCCNC(=O)CCC(=O)O)C(=O)Nc1ccc2c(C)cc(=O)oc2c1 (Ac-Leu-Gly-Lys(Suc)-{AMC}) |  |
|  |  |  |  |  |  |  |  |  | CC(=O)N[C@@H](CC(C)C)C(=O)NCC(=O)N[C@@H](CCCCNC(=O)C(F)(F)F)C(=O)Nc1ccc2c(C)cc(=O)oc2c1 (Ac-Leu-Gly-Lys(Tfa)-{AMC}) | Activity [1]: inactive; Activity [2]: inactive; Activity [3]: inactive; Activity [4]: Active; Activity [5]: inactive |
| inactive | inactive | inactive | inactive | Active | inactive | Active | Active | inactive | CC(=O)NCCCC[C@H](NC(=O)[C@H](CCCCN)NC(=O)[C@@H]1CCCN1C(=O)[C@H](CCC(N)=O)NC(C)=O)C(=O)Nc1ccc2c(C)cc(=O)oc2c1 (Ac-QPKK(Ac)-{AMC}) |  |
| inactive | inactive | inactive | inactive | Active | inactive | Active | Active | inactive | CC(=O)NCCCC[C@H](NC(=O)[C@H](CCCCNC(C)=O)NC(=O)[C@H](Cc1cnc[nH]1)NC(=O)[C@H](CCCNC(=N)N)NC(C)=O)C(=O)Nc1ccc2c(C)cc(=O)oc2c1 (Ac-RHK(Ac)K(Ac)-{AMC}) |  |
| inactive | inactive | inactive | inactive | Active | inactive | Active | Active | inactive | CC(=O)NCCCC[C@H](NC(=O)[C@H](CCCCN)NC(=O)[C@H](Cc1cnc[nH]1)NC(=O)[C@H](CCCNC(=N)N)NC(C)=O)C(=O)Nc1ccc2c(C)cc(=O)oc2c1 (Ac-RHKK(Ac)-{AMC}) |  |
|  |  |  |  |  |  |  |  |  | NAD-dependent protein deacylase sirtuin-5, mitochondrial (Homo sapiens), Q9NXA8 | kcat/Km [15]: 9.2 ×10² /s/M; kcat/Km [16]: 1.1 ×10² /s/M; Km [17]: 33 µM; Vmax [17]: 1.9 nM/s; kcat [17]: 3 ×10⁻² /s; Km [18]: 84 µM; Vmax [18]: 5.6 ×10⁻⁴ µM/s; kcat [18]: 9 ×10⁻³ /s |
